ChEMBL document CHEMBL4725414, “Identification, Structure-Activity Relationship, and Biological Characterization of 2,3,4,5-Tetrahydro-1H-pyrido[4,3-b]indoles as a Novel Class of CFTR Potentiators” (J Med Chem, 2020)
The source made the active and inactive calls.

Legend:
[1] = test system: Cystic fibrosis transmembrane conductance regulator (Homo sapiens), P13569 [F508del]; assay: Potentiation of human CFTR F508 deletion mutant expressed in rat FRT cells coexpressing HS-YFP assessed as increase in iodide influx at 5 uM pre-incubated for 15 to 30 mins in presence of forskolin by fluorescent method relative to forskolin alone; assay type: cell-based; conditions: filed as activator, time min 15-30
Outline: (§1)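 Cells plated 50,000/well, assayed next day; F508del FRT cells first held 24 h at 32 °C to rescue trafficking. Washed in PBS, incubated 25 min with forskolin (20 μM) plus compound, then I⁻ solution injected (final 100 mM). YFP fluorescence (ex 500, em 535 nm) read for 14 s; initial slope from linear fit of final 10 s; dose–response, n = 9.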

[2] = test system: Cystic fibrosis transmembrane conductance regulator (Homo sapiens), P13569 [F508del]; assay: Potentiation of human CFTR F508 deletion mutant expressed in rat FRT cells coexpressing HS-YFP assessed as increase in iodide influx at […] to 10 uM pre-incubated for 15 to 30 mins in presence of forskolin by fluorescent method relative to forskolin alone; assay type: cell-based; conditions: filed as activator, dose microM 0.256-10, time min 15-30; outline: as §1
[3] = test system: Cystic fibrosis transmembrane conductance regulator (Homo sapiens), P13569 [G551D]; assay: Potentiation of human CFTR G551D mutant expressed in rat FRT cells coexpressing HS-YFP assessed as increase in iodide influx at 1.56 to 50 uM pre-incubated for 15 to 30 mins in presence of forskolin by fluorescent method relative to forskolin alone; assay type: cell-based; conditions: filed as activator, dose microM 1.56-50, time min 15-30; outline: as §1
[4] = test system: Cystic fibrosis transmembrane conductance regulator (Homo sapiens), P13569 [F508del]; assay: Potentiation of human CFTR F508 deletion mutant expressed in CFBE41o cells coexpressing HS-YFP assessed as increase in CFTR-dependent iodide influx at 0.256 to 10 uM pre-incubated for 15 to 30 mins in presence of forskolin by fluorescent method relative to forskolin alone; conditions: filed as activator, dose microM 0.256-10, time min 15-30
[5] = test system: Cystic fibrosis transmembrane conductance regulator (Homo sapiens), P13569 [F508del]; assay: Potentiation of human CFTR F508 deletion mutant expressed in rat FRT cells coexpressing HS-YFP assessed as increase in iodide influx pre-incubated for 15 to 30 mins in presence of forskolin by fluorescent method relative to forskolin alone; assay type: cell-based; conditions: time min 15-30
Outline: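 Primary HTS: F508del-CFTR/HS-YFP FRT cells, rescued 24 h at 32 °C, were treated acutely (15–30 min) with single compound at 5 μM plus forskolin 10 μM, screened in duplicate. The HS-YFP quenching rate from iodide influx was expressed relative to forskolin-alone wells. Forskolin plus VX-770 1 μM served as positive control. The average of two rounds was scored, with hit threshold >185%.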

[6] = target: T1, Cystic fibrosis transmembrane conductance regulator (Homo sapiens, UniProt P13569); assay: Potentiation of human CFTR F508 deletion mutant expressed in rat FRT cells coexpressing HS-YFP assessed as increase in iodide influx pre-incubated for 15 to 30 mins in presence of forskolin by fluorescent method; assay type: cell-based
Target sequence in this assay (P13569 as listed by the source): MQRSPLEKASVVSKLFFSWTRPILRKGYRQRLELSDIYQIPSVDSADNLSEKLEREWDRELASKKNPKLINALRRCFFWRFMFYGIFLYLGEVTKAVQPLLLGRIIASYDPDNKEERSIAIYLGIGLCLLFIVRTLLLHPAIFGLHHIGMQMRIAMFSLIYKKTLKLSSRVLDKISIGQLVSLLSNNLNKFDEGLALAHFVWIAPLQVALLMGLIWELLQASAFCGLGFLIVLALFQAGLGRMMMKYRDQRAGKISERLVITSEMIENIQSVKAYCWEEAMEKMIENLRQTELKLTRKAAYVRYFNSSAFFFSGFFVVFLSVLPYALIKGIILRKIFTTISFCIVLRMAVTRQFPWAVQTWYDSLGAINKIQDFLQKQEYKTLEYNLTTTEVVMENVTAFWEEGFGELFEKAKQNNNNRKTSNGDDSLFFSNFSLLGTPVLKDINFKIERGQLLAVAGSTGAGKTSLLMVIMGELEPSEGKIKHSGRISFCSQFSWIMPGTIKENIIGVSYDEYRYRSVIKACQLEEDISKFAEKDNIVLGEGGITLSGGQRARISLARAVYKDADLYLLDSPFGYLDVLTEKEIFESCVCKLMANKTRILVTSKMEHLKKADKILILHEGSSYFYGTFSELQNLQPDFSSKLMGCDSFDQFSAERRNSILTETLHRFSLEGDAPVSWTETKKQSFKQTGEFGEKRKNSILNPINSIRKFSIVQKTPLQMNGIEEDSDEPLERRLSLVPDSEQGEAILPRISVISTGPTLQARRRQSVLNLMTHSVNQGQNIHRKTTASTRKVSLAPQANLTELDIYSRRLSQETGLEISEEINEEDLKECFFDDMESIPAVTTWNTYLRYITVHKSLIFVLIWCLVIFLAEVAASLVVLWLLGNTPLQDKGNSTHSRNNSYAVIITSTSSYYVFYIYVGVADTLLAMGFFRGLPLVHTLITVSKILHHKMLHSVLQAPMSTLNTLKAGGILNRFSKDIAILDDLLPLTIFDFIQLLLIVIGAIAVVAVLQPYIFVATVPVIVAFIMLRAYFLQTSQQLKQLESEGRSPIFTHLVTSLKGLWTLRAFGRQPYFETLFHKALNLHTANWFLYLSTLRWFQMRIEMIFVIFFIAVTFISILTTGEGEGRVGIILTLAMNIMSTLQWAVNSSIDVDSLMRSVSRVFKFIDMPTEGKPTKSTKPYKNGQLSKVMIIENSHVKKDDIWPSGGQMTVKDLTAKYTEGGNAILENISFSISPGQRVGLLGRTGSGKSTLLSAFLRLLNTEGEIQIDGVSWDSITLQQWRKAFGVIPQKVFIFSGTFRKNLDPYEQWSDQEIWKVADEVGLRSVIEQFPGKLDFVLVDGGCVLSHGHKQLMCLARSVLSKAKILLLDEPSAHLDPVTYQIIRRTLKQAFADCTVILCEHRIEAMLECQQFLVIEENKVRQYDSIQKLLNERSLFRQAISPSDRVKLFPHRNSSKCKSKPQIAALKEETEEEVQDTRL

[7] = test system: Cystic fibrosis transmembrane conductance regulator (Homo sapiens), P13569 [G551D]; assay: Potentiation of human CFTR G551D mutant expressed in rat FRT cells coexpressing HS-YFP assessed as increase in iodide influx at 20 uM pre-incubated for 15 to 30 mins in presence of forskolin by fluorescent method relative to forskolin alone; assay type: cell-based; conditions: time min 15-30
Outline: (§2)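 HS-YFP iodide influx assay in FRT cells (F508del cells rescued 24 h at 32 °C; G551D cells not); 25 min with forskolin plus compound at fixed concentrations, then I⁻ injection (final 100 mM); quenching rate from linear fit of final 10 s of a 14 s reading; three concentrations tested on G551D cells; n = 9.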

[8] = test system: Cystic fibrosis transmembrane conductance regulator (Homo sapiens), P13569 [F508del]; assay: Potentiation of human CFTR F508 deletion mutant expressed in rat FRT cells coexpressing HS-YFP assessed as increase in iodide influx at 1 uM pre-incubated for 15 to 30 mins in presence of forskolin by fluorescent method relative to forskolin alone; assay type: cell-based; conditions: filed as activator, time min 15-30; outline: as §2
[9] = test system: Cystic fibrosis transmembrane conductance regulator (Homo sapiens), P13569 [G551D]; assay: Potentiation of human CFTR G551D mutant expressed in rat FRT cells coexpressing HS-YFP assessed as increase in iodide influx at 5 uM pre-incubated for 15 to 30 mins in presence of forskolin by fluorescent method relative to forskolin alone; assay type: cell-based; conditions: filed as activator, time min 15-30; outline: as §2
[10] = test system: Cystic fibrosis transmembrane conductance regulator (Homo sapiens), P13569 [F508del]; assay: Effect on processing/trafficking of CFTR F508 deletion mutant in primary HBE cells from F508del/F508del CF patient at 0.5 uM incubated for 24 hrs in presence of CFTR corrector ARN23765 by TEER/PD assay; assay type: cell-based
Outline: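 Differentiated F508del/F508del primary bronchial epithelia grown at air–liquid interface 2–3 weeks; treated 24 h at 37 °C, 5% CO2 in culture medium with vehicle, corrector ARN23765 (10 nM) alone, or ARN23765 plus test compound (0.5 μM); TEER and PD measured, equivalent short-circuit current calculated; n = 9 (three experiments × three biological replicates).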

[11] = target: T1, Cystic fibrosis transmembrane conductance regulator; assay: Potentiation of CFTR in primary human bronchial epithelial cells assessed as stimulation of CFTR-mediated chloride current at 100 uM in presence of CPT-cAMP by short-circuit current method; conditions: dose 1.0 µM, in the assay text read “at 1 uM” for “at 100 uM”
Outline: (§3)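 Non-CF primary HBE cells on porous inserts, differentiated at air–liquid interface 2–3 weeks; Ussing chamber short-circuit current. Amiloride added to block ENaC; cells stimulated with submaximal CPT-cAMP, then increasing potentiator concentrations or potentiator then CPT-cAMP 5 μM and 100 μM; total CFTR current defined by CFTR inhibitor-172; n = 9 (three experiments × three replicates).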
Target sequence in this assay (P13569 whole entry, looked up): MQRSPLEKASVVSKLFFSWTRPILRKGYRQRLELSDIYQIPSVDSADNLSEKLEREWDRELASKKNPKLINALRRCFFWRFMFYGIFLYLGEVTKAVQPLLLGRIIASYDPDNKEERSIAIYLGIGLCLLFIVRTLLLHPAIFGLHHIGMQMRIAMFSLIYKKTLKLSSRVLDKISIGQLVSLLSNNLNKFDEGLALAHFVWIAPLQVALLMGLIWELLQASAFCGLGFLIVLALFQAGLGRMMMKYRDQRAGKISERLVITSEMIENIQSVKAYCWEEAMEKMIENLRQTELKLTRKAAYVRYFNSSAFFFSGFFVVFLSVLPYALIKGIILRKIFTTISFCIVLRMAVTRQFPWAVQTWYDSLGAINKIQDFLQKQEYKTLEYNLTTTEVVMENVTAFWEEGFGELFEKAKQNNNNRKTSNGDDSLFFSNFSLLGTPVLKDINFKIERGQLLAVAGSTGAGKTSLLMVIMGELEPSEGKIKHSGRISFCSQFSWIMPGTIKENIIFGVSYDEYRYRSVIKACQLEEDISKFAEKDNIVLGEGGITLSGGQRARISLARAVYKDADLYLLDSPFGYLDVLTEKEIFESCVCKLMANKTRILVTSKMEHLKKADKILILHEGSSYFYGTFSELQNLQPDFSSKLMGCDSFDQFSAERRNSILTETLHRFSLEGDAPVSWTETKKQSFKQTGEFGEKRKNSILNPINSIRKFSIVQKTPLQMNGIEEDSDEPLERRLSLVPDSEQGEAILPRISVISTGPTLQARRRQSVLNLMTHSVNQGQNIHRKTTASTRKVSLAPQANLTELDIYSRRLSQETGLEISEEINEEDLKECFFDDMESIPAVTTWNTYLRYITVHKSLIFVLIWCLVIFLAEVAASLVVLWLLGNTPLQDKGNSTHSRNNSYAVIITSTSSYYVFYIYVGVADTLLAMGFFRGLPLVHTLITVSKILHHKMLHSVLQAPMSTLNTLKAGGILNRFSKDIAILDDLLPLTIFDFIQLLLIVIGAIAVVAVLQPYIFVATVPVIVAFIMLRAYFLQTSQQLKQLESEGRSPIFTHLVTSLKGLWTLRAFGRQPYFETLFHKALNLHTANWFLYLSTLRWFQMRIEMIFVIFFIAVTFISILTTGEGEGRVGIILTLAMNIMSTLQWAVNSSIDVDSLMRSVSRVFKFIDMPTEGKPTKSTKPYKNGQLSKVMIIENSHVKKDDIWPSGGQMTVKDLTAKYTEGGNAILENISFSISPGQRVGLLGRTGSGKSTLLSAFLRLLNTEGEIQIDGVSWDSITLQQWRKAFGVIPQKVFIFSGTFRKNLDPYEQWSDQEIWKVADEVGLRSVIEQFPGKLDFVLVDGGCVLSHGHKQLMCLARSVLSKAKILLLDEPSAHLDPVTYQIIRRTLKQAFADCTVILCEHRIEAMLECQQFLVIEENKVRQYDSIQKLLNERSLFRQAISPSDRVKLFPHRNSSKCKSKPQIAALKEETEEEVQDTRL

[12] = target: T1, Cystic fibrosis transmembrane conductance regulator; assay: Potentiation of CFTR in primary human bronchial epithelial cells assessed as stimulation of CFTR-mediated chloride current at 0.5 to 5 uM in presence of CPT-cAMP and CFTR inhibitor-172 by short-circuit current method; conditions: dose microM 0.5-5; outline: as §3
Target sequence in this assay (P13569 whole entry, looked up): as above

[13] = target: T1, Cystic fibrosis transmembrane conductance regulator; assay: Potentiation of CFTR in primary human bronchial epithelial cells assessed as stimulation of CFTR-mediated chloride current at 30 to […] uM in presence of CPT-cAMP by short-circuit current method; conditions: filed as activator, dose microM 30-50; outline: as §3
Target sequence in this assay (P13569 whole entry, looked up): as above

Cystic fibrosis transmembrane conductance regulator (Homo sapiens), P13569 [F508del], sequence (P13569 as listed by the source): as the sequence (P13569 as listed by the source) above
Cystic fibrosis transmembrane conductance regulator (Homo sapiens), P13569 [G551D], sequence (P13569 whole entry G551D): as the sequence (P13569 whole entry, looked up) above, with G551D counted along it

Row | Activity [1] | Activity [2] | Activity [3] | Activity [4] | Activity ([7]; filed as activator) | Compound | other results
1 | Active | Active | Active | Dose-dependent effect |  | CN(C)c1ccc2cc(C(=O)N3CCc4[nH]c5ccccc5c4C3)[nH]c2c1 | 
2 | Active | Active | Active | Dose-dependent effect |  | O=C(c1cnn(-c2ccccc2)c1)N1CCc2[nH]c3ccccc3c2C1 | 
3 | Active | Active | Active | Dose-dependent effect |  | COc1ccc2[nH]c3c(c2c1)CN(C(=O)c1cc(C(F)(F)F)[nH]n1)CC3 | Activity [12]: inactive; Activity [13]: Active; Activity [7]: inactive

More lines, now with the values behind:

Row | Compound | Activity [1] | Activity [2] | Activity [3] | Activity [4] | Activity ([7]; filed as activator) | other results
4 | Cc1ccc(F)c2[nH]c3c(c12)[C@H]1CC[C@@H](C3)N1C(=O)c1cc(C(F)(F)F)[nH]n1 |  |  |  |  |  | Emax [5]: inactive; EC50 [6]: Not Active
5 | COc1cc(F)c2[nH]c3c(c2c1)CN(C(=O)c1cc(C(F)(F)F)[nH]n1)CC3 |  |  |  |  | Active | 
6 | CC(C)(C)c1cc(C(C)(C)C)c(NC(=O)c2c[nH]c3ccccc3c2=O)cc1O |  |  |  |  | Active | Activity [8]: Active; Activity [9]: Active
7 | Cc1ccc(F)c2[nH]c3c(c12)CN(C(=O)c1cc(C(F)(F)F)[nH]n1)[C@H](C)C3 |  |  |  |  | Active | Activity [10]: inactive; fold change (FC) [11]: > 2
8 | O=C(c1cc(C(F)(F)F)[nH]n1)N1CCc2[nH]c3c(F)cccc3c2C1 |  |  |  |  | Active | 
9 | Cc1ccc(F)c2[nH]c3c(c12)CN(C(=O)c1cc(C(F)(F)F)[nH]n1)CC3 |  |  |  |  | Active | 
